Results on six compounds are retold here after article PMC12936682 (Journal of Pharmaceutical Analysis, 2025).

Read-outs that look alike come from different tables or passages of the source.

The target of data set [1] is T1, Notum (Homo sapiens, UniProt Q6P988).
T1 sequence (Q6P988 20-496): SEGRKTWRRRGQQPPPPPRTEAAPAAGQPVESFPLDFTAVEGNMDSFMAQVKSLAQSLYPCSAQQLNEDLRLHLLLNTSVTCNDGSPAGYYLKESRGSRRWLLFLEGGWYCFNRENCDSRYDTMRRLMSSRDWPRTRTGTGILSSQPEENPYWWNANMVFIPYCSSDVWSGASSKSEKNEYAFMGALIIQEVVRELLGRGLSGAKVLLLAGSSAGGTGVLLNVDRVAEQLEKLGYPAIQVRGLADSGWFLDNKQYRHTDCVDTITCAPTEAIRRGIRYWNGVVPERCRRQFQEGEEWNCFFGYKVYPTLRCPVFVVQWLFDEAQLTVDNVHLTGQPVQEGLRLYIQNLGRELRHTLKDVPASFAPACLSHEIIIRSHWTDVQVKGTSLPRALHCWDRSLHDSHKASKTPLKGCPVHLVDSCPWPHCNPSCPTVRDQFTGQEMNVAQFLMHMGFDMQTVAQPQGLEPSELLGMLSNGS
To be noted: cited from earlier work.

In data set [2] the test system is Dex-induced osteoporosis mice. In words: In vivo anti-osteoporosis effects in Dex-induced osteoporosis mice. Details: species or system C57BL/6J mice. To be noted: for cortical and cancellous bones (micro-CT, H&E): rhein 40 and 80 mg/kg i.g. 5 weeks, PTH i.p., vs Dex.
Data set [3] relates to MC3T3-E1 cells. The data set can be described thus: CCK-8 cell viability assay. Format: cell-based. To be noted: CCK-8, Fig. S5. For orientation: Tetrazolium dyes change colour on reduction, which living cells bring about.
The target of data set [4] is T1, Notum. In words: Notum inhibition assay. Format: biochemical. To be noted: for inhibition manner against Notum: inhibition kinetic analyses, Lineweaver-Burk plots; for time-dependence of Notum inhibition: pre-incubation 3 and 33 min. A digest of the protocol: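 Notum expressed and purified per an earlier protocol. The 200 μL mix held 10 μM OPTS, 0.1 M Tris-HCl pH 7.4 and inhibitor, preincubated at 37 °C for 3 min. For time-dependence, parallel preincubations of 3 and 33 min ran before OPTS addition. Product fluorescence was read at ex 403/em 510 nm after subtracting no-enzyme blanks. IC50 came from nonlinear regression.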

The subject of data set [5] is MC3T3-E1 cells. The data set can be described thus: Osteoblast differentiation: ALP level, ALP staining and alizarin red S staining. The data set is classed as cell-based. To be noted: for level of ALP: MC3T3-E1 osteoblasts, induced differentiation 5 days, Fig. S6. Put shortly: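 MC3T3-E1 cells were grown in DMEM with 10% FBS and 1% penicillin-streptomycin at 37 °C, 5% CO2. Cells were seeded at 2 × 10³ cells/well for 24 h, then moved to induction medium (10 mM β-glycerophosphate, ascorbic acid) with Dex and test compound added together. ALP staining (BCIP/NBT) followed 7 days and 4% paraformaldehyde fixation (RT, 15 min). ARS staining followed 21 days. Both were viewed by microscope.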

For data set [6] the following is noted: cited from earlier work.
The subject of another data set is healthy mice. In words: Safety assessment of rhein in mice. Format: in vivo, C57BL/6J mice. To be noted: 200 mg/kg orally once daily for 14 days, vs control. A digest of the protocol:
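One group received 0.5% CMC-Na vehicle. The other received test compound at 200 mg/kg orally once daily for 14 days. At the end, serum plus heart, liver, spleen, lung and kidney were collected. Data are mean ± standard deviation, compared by Student's t-test (P < 0.05).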

For data set [7] the following is noted: cited from earlier work. The source holds these as a separate data set.
Data set [8] concerns MC3T3-E1 cells. The data set can be described thus: RNA sequencing of Dex-challenged osteoblasts. Format: cell-based. A digest of the protocol:
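Dex-treated MC3T3-E1 cells then received test compound and were cultured for 7 days. Total RNA was extracted from control (DMSO), Dex and Dex plus test compound groups for sequencing.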

The mark [9] stands for this setting: treatment 7 days, Dex-challenged MC3T3-E1.

As to `C=C1C(=O)O[C@@H]2C[C@@]3(C)CCCC(=C)[C@@H]3C[C@H]12` [Isoalantolactone], on Notum [1] (previously reported natural Notum inhibitor ref 41), the IC50 was 60.6 nM.
With “parathyroid hormone 1–34 [PTH, reference compound]”, the “cortical and cancellous bones (micro-CT, H&E)” value in data set [2] is reported as “thickened significantly”.
As to `Cc1cc(O)c2c(c1)C(=O)c1cc(O)cc(O)c1C2=O` [Emodin], the “growth rates of MC3T3-E1 cells” value in the data set on MC3T3-E1 cells [3] is given as “not enhanced”. For the same compound, on Notum [4], the half-inhibitory concentration (IC50) came out at 286 ± 23.5 nM, the affinity corresponds to a Ki of 276 nM, the “inhibition manner against Notum” value is reported as “competitive” and the “time-dependence of Notum inhibition” value is on record as “not time-dependent”. In addition, the “level of ALP” value in the data set with MC3T3-E1 cells [5] is recorded as “significantly up-regulated”. The “pro-differentiation effects on MC3T3-E1 cells” value in the data set with MC3T3-E1 cells [5] (relative high dose 5 μM) is given as “slight pro-differentiation effects”.
Turning to `Cc1cc(O)c2c(c1)C(=O)c1cccc(O)c1C2=O` [Chrysophanol], on Notum [4], the IC50 worked out at 946 ± 55.1 nM and the “time-dependence of Notum inhibition” value is given as “not time-dependent”.
As to `O=C(O)c1cc(O)c2c(c1)C(=O)c1cccc(O)c1C2=O` [Rhein], the “growth rates of MC3T3-E1 cells” value in the data set on MC3T3-E1 cells [3] is “not enhanced”. In addition, the oral bioavailability result in data set [6] was “very lower”. Besides, in the data set with healthy mice, the “body weight at the outset and at the end of animal tests” value is “no noticeable discrepancy”; the “serum safety indicators (ALB, ALP, ALT, AST, CK, CREA, GLU, TC, TG, TP, BUN)” value is “no significant difference”. Further, the metabolic stability result in data set [7] is listed as “poor”. Also, the “Notum expression levels in cortical bone (immunofluorescence)” value in data set [2] (Dex-challenged mice treated with rhein) was “significantly suppressed”. The “cortical and cancellous bones (micro-CT, H&E)” value in [2] was “thickened significantly”. Further, in data set [2] (rhein group, micro-CT), the “BV/TV and BMD at the distal femur” value was “did not increase significantly”. Also, the “BMD increase at the mid femur” value in data set [2] (rhein group, micro-CT, compared with distal femur) was “more prominent”. On Notum [4], the 50% inhibitory concentration (IC50) was 9.98 ± 0.84 nM, the inhibitory constant (Ki) stood at 13.6 nM, the “inhibition manner against Notum” value was “competitive” and the “time-dependence of Notum inhibition” value is on record as “not time-dependent”. For the same compound, the “expression of Wnt signaling-related genes (WNT6, GSK3β) and osteogenic differentiation-related genes (RUNX2, BMP4)” value with MC3T3-E1 cells [8] (Dex-challenged MC3T3-E1, RNA sequencing) was “significantly restored”. Moreover, in the data set with MC3T3-E1 cells [8] (setting [9]), the “genes downregulated in comparison to the Dex-challenged group” value was 78 and the “genes upregulated in comparison to the Dex-challenged group” value is 67. The “reduced ALP staining intensity and decreased matrix mineralisation level” value with MC3T3-E1 cells [5] (0.5 μM, Dex-challenged MC3T3-E1 cells) is on record as “totally restored”. Besides, the “level of ALP” value in the data set on MC3T3-E1 cells [5] is “significantly up-regulated”. Further, the “ALP staining intensity and matrix mineralisation level of osteoblasts” value in the data set on MC3T3-E1 cells [5] (dose-dependent, ALP day 7, ARS day 21, Dex-treated MC3T3-E1) is given as “significantly increased”. Besides, the “pro-differentiation effects on MC3T3-E1 cells” value in the data set on MC3T3-E1 cells [5] (low dose 0.5 μM) is listed as “more significant pro-differentiation effects”.
Regarding `Cn1c(=O)c2c(ncn2C)n(C)c1=O` [caffeine], the half-inhibitory concentration (IC50) on Notum [1] (previously reported natural Notum inhibitor ref 46) is 200000 nM.

As a reminder, the IC50 is the concentration that inhibits the measured activity by half. As usually defined, the Ki is a measure of affinity in units of concentration, obtained from inhibition or displacement. A high value points to a looser hold on the target.
